For orientation: CC50 means the concentration that lowers cell viability or growth by half. Higher therefore signals lower toxicity to the cells. Usually EC50 stands for the concentration giving half of the maximal effect.

Where only a bound is given, the exact number is not on record here.

This note sets out measurements from ChEMBL document CHEMBL2401641, “Design and synthesis of N-alkyldeoxynojirimycin derivatives with improved metabolic stability as inhibitors of BVDV and Tacaribe virus” (Bioorg Med Chem Lett, 2013).

The nature of series [1]: Metabolic stability in human liver microsomes assessed as compound remaining at 2 uM after 60 mins in presence of NADPH. In kind it is ADME, Microsome. The conditions noted are these: read-out: Stability. In short, it runs like this: (§1)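 Liver microsomes at 0.5mg/ml incubated at 37°C with test compound at 2μM in the presence of 1mM NADPH. Percent of parent compound remaining measured at 60 min. Run by a contract lab.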

The nature of series [2]: Metabolic stability in rat liver microsomes assessed as compound remaining at 2 uM after 60 mins in presence of NADPH. In kind it is ADME, Microsome. The following applies: read-out: Stability. An outline of the steps:
as §1
A general note: Liver microsomes are a subcellular fraction often used to study metabolism.

Series [3] is described as follows: Metabolic stability in mouse liver microsomes assessed as compound remaining at 2 uM after 60 mins in presence of NADPH. It is filed as ADME, Microsome. The conditions noted are these: read-out: Stability. An outline of the steps:
as §1

A short description of series [4]: Cytotoxicity against MDBK cells by MTT assay. It is filed as cell-based, Bos taurus. The following applies: cattle. On the technique in general: Tetrazolium assays rely on reduction of a dye to a coloured formazan, in cell work by metabolically active cells.
Series [5] has as its system Bovine viral diarrhea virus 1. Kind of series: Antiviral activity against Bovine viral diarrhea virus infected in MDBK cells assessed as reduction in viral yield after 3 days by neutral-red staining-based microscopic analysis. In kind it is functional, organism-based. The conditions noted are these: Bovine viral diarrhea virus isolates and strains, 72 h. In short, it runs like this: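 BVDV titers from treated infected cultures were determined by standard virus yield reduction assay in MDBK cells, and EC50 was derived.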

Series [6] can be described thus: Cytotoxicity against human Huh7.5 cells by MTT assay. In kind it is cell-based, Huh-7.
For another series, the system named is Tacaribe virus. The experiment in a line: Antiviral activity against Tacaribe virus infected in human Huh7.5 cells assessed as reduction in viral yield after 3 days by neutral-red staining-based microscopic analysis. In kind it is functional, organism-based. The following applies: Mammarenavirus tacaribeense, Huh-7, 72 h. In short, it runs like this:
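Huh7 cells infected with Tacaribe virus at MOI 0.01. Compounds were added immediately after virus incubation at 0.01 to 100 μM. Progeny titers were determined by standard virus yield reduction assay in Vero cells, and EC50 was derived.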

Take `CC(C)(C)C(=O)N(CCCCCCN1C[C@H](O)[C@@H](O)[C@H](O)[C@H]1CO)c1ccc(F)cc1F`: the remaining at 1 h, 2 µM in series [1] is 36.1%; in series [2], 21.6%; in series [3] it was 55.3%.
With `CC(C)(C)C(=O)N(CCCCCCN1C[C@H](O)[C@@H](O)[C@H](O)[C@H]1CO)C1CCCCC1`, the remaining at 1 h, 2 µM in series [1] amounted to 41.6%; in series [2], 26.9%; in series [3] it was 58.6%. The molecule further showed a CC50 in series [4] of more than 500 µM.
Regarding `O=S(=O)(c1ccccc1)N(CCCCCCN1C[C@H](O)[C@@H](O)[C@H](O)[C@H]1CO)C1CCCCC1`, the EC50 in series [5] worked out at 0.5 µM; in the series with Tacaribe virus it was 1.6 µM. Moreover, the remaining at 1 h, 2 µM in series [1] is 13%; in series [2], 3.83%; in series [3], 42.8%. Also, the results for the half-maximal cytotoxic concentration (CC50) in series [6] and in series [4] were 280 µM and 200 µM, respectively.
`O=C(c1ccccc1)N(CCCCCCN1C[C@H](O)[C@@H](O)[C@H](O)[C@H]1CO)C1CCCCC1`: the results for the EC50 (in series [5]; in the series on Tacaribe virus) were 0.32 µM and 0.6 µM, respectively. The results for the remaining at 1 h, 2 µM in series [1], in series [2] and in series [3] were 82.6%, 77.4% and 97.4%, respectively. In addition, the CC50 in series [6] and in series [4] was more than 500 µM throughout.
Regarding `O=C(c1cc(F)c(F)cc1F)N(CCCCCCN1C[C@H](O)[C@@H](O)[C@H](O)[C@H]1CO)C1CCCCC1`, the values for the EC50 (in series [5]; with Tacaribe virus) were 0.27 µM and 0.6 µM, respectively. In addition, the CC50 in series [6] and in series [4] was more than 500 µM in each case.
Consider `CS(=O)(=O)N(CCCCCCN1C[C@H](O)[C@@H](O)[C@H](O)[C@H]1CO)C1CCCCC1`, for which the concentration giving a half-maximal response (EC50) came out at 0.2 µM in series [5] and 0.7 µM in the series on Tacaribe virus. In addition, the remaining at 1 h, 2 µM in series [1] was 95.5%; in series [2] it was 65.7%; in series [3] it was 86.9%. In addition, the CC50 in series [6] and in series [4] was more than 500 µM throughout.
For `CC(C)(C)S(=O)(=O)N(CCCCCCN1C[C@H](O)[C@@H](O)[C@H](O)[C@H]1CO)C1CCCCC1`, the EC50 turned out to be 0.31 µM in series [5] and 0.4 µM in the series on Tacaribe virus. Moreover, the remaining at 1 h, 2 µM in series [1] was found to be 50.2%; in series [2], 12.1%; in series [3] it was 65.4%. In addition, the CC50 in series [6] and in series [4] was more than 500 µM throughout.
Take `CC(C)OP(=O)(OC(C)C)N(CCCCCCN1C[C@H](O)[C@@H](O)[C@H](O)[C@H]1CO)C1CCCCC1`: the EC50 in series [5] was 3.4 µM; in the series with Tacaribe virus it was 0.3 µM. The figures for the cytotoxic concentration (CC50) in series [6] and in series [4] were 310 µM and more than 500 µM, respectively.
`NC(=O)N(CCCCCCN1C[C@H](O)[C@@H](O)[C@H](O)[C@H]1CO)C1CCCCC1`: the half-maximal effective concentration (EC50) was 14.2 µM in series [5] and 100 µM in the series on Tacaribe virus. Moreover, the 50% cytotoxic concentration (CC50) in series [6] and in series [4] was more than 500 µM each time.
As for `CCCNC(=O)N(CCCCCCN1C[C@H](O)[C@@H](O)[C@H](O)[C@H]1CO)C1CCCCC1`, the concentration giving a half-maximal response (EC50) in series [5] came to 15.8 µM; in the series on Tacaribe virus, 25 µM. Also, the 50% cytotoxic concentration (CC50) in series [6] and in series [4] was more than 500 µM throughout.
As for `CC(C)(C)NC(=O)N(CCCCCCN1C[C@H](O)[C@@H](O)[C@H](O)[C@H]1CO)C1CCCCC1`, the figures for the concentration giving a half-maximal response (EC50) (in series [5]; with Tacaribe virus) were 0.25 µM and 0.74 µM, respectively. Also, the figures for the remaining at 1 h, 2 µM in series [1], in series [2] and in series [3] were 93.6%, 92.8% and 87.6%, respectively. Besides, the CC50 in series [6] and in series [4] was more than 500 µM in each case.
As to `O=C1OC[C@H](c2ccccc2)N1CCCCCCN1C[C@H](O)[C@@H](O)[C@H](O)[C@H]1CO`, the EC50 in series [5] amounted to 0.8 µM. In series [4], this molecule returned a CC50 of more than 500 µM.
On to `O=C1OC[C@@H](c2ccccc2)N1CCCCCCN1C[C@H](O)[C@@H](O)[C@H](O)[C@H]1CO`, for which the EC50 in series [5] was found to be 3.5 µM. The same molecule had a 50% cytotoxic concentration (CC50) in series [4] of more than 500 µM.
Turning to `O=c1oc2ccccc2n1CCCCCCN1C[C@H](O)[C@@H](O)[C@H](O)[C@H]1CO`, the EC50 (in series [5]; in the series with Tacaribe virus) was 0.4 µM each time. Further, the remaining at 1 h, 2 µM in series [1] turned out to be 101%; in series [2], 86.9%; in series [3], 86.7%. Also, the 50% cytotoxic concentration (CC50) in series [6] and in series [4] was more than 500 µM throughout.
